Results of several laboratories.
Protocols differ between the studies behind these lines.
Target: Cyclin-dependent kinase-like 3 (CDKL3, Homo sapiens, UniProt Q8IVW4)

Structure (SMILES) | test | conditions | remaining binding [%]
Cc1cc(NC(=O)c2cccc(S(F)(F)(F)(F)F)c2)cc(-n2ccn3nc(-c4cccnc4)cc23)c1 | cell-free assay, competition with immobilised ligand | 1 µM | 100
O=C(NCCCN1CCOCC1)c1ccc(Nc2nccc(-c3cc4ccccc4s3)n2)cc1 | binding, competition with immobilised ligand | 1 µM | 89
CN(C)c1nccc(-c2cnc3ncccn23)n1 | binding | 1 µM | 100
O=C(c1ccc(Nc2ncc(Cl)c(-c3ccc(Cl)s3)n2)cc1)N1CCC(N2CCCC2)CC1 | binding, competition with immobilised ligand | 1 µM | 39
CO[C@@H](C)c1c(Nc2ccc([C@H](N(C)C(=O)C3CCS(=O)(=O)CC3)C(F)(F)F)cc2)cnc2cc(Cl)nn12 | cell-free assay, competition with immobilised ligand | 1 µM | 73
COc1cnc(Nc2cccc(S(N)(=O)=O)c2)nc1N1CCN(c2ccccc2)C(=O)C1 | binding, competition with immobilised ligand | 1 µM | 99
Cc1noc([C@H]2C[C@@H](c3ccc(C(F)(F)F)cc3)CN(C(=O)N3CCS(=O)(=O)C3)C2)n1 | binding, competition with immobilised ligand | 1 µM | 81
O=C(c1ccc(Nc2ncc(Cl)c(-c3cc4ccccc4s3)n2)cc1)N1CCC(N2CCCC2)CC1 | binding, competition with immobilised ligand | 1 µM | 47
O=C(NCC1CCOCC1)c1n[nH]cc1NC(=O)c1c(F)cccc1F | binding, competition with immobilised ligand | 1 µM | 100
COc1ccnn2ncc(-c3ccnc(N(C)C)n3)c12 | binding | 1 µM | 94
CCN1CCN(Cc2ccc(C(=O)Nc3ccc(C)c(Oc4ccc5c(c4)CC(=O)N5)c3)cc2C(F)(F)F)CC1 | binding, competition with immobilised ligand | 1 µM | 86
N[C@@H]1CCN(c2nccc(-c3cnn4ncccc34)n2)C1 | binding | 1 µM | 80
FC(F)(F)Oc1cccc(-c2cnc3ccc(-c4ccncc4)nn23)c1 | cell-free assay, competition with immobilised ligand | 5 µM | 85
C[C@@H](c1ccc(-n2cnc3c(N)ncnc32)cc1)N1CCc2nn(C)c(Cc3ccccc3)c2C1=O | binding, competition with immobilised ligand | 0.1 µM | 95
CC(C)CC(=O)N1CCc2nc(-c3ccc(Br)cc3)nc(N(C)Cc3ccccc3)c2C1 | cell-free assay, competition with immobilised ligand | 0.1 µM | 89
c1cncc(-c2cccc(Nc3nccc(NC4CCCCC4)n3)c2)c1 | binding, competition with immobilised ligand | 10 µM | 100
c1cnn2ncc(-c3ccnc(N4CCC45COC5)n3)c2c1 | binding | 1 µM | 93
CNCc1ccccc1-c1csc([C@@H](C)Nc2nc(C)nc3cc(OC)c(OC)cc23)c1 | cell-free assay, competition with immobilised ligand | 1 µM | 99
C[C@H]1CCN(c2nccc(-c3cnn4ncccc34)n2)C1 | binding | 1 µM | 85
CS(=O)(=O)NCC[C@H](NC(=O)c1cncc2c1cnn2-c1ccc(F)cc1)c1ccnc(S(C)(=O)=O)c1 | binding, competition with immobilised ligand | 1 µM | 99
